# Reference: ChEMBL document CHEMBL4270630
# Tests used:
# Influenza A virus [1] = experiment: Antiviral activity against Influenza A virus A/PR/8/34(H1N1) infected in MDCK cells assessed as reduction in virus-induced cytopathic effect after 3 days by microscopic method; assay type: functional, organism-based, A/Puerto Rico/8/1934(H1N1); settings: Influenza A virus, A/Puerto Rico/8/1934(H1N1), MDCK, 72 h
# In short: (§1)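 Semi-confluent MDCK cells were infected at an MOI of 0.0004 PFU/cell in Ultra-MDCK infection medium with 2 μg/mL TPCK-trypsin, together with compounds. After 3 days at 35 °C, CPE was scored by microscopy and confirmed by MTS formazan viability. EC50 is the concentration giving 50% inhibition of virus-induced CPE. Values are means of two to five independent tests.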
# Influenza A virus [2] = experiment: Antiviral activity against Influenza A virus A/PR/8/34(H1N1) infected in MDCK cells after 3 days by MTS assay; assay type: functional, organism-based, A/Puerto Rico/8/1934(H1N1); settings: Influenza A virus, A/Puerto Rico/8/1934(H1N1), MDCK, 72 h; in short: as §1
# Influenza A virus [3] = experiment: Antiviral activity against Influenza A virus A/Virginia/ATCC3/2009(H1N1pdm) infected in MDCK cells assessed as reduction in virus-induced cytopathic effect after 3 days by microscopic method; assay type: functional, organism-based, Influenza A virus (A/Virginia/03/2009(H1N1)); settings: 72 h; in short: as §1
# Influenza A virus [4] = experiment: Antiviral activity against Influenza A virus A/Virginia/ATCC3/2009(H1N1pdm) infected in MDCK cells after 3 days by MTS assay; assay type: functional, organism-based, Influenza A virus (A/Virginia/03/2009(H1N1)); settings: 72 h; in short: as §1
# H3N2 subtype [5] = experiment: Antiviral activity against Influenza A virus A/HK/7/87(H3N2) infected in MDCK cells assessed as reduction in virus-induced cytopathic effect after 3 days by microscopic method; assay type: functional, organism-based; settings: A/Hong Kong/7/1987(H3N2), 72 h; in short: as §1
# H3N2 subtype [6] = experiment: Antiviral activity against Influenza A virus A/HK/7/87(H3N2) infected in MDCK cells after 3 days by MTS assay; assay type: functional, organism-based; settings: A/Hong Kong/7/1987(H3N2), 72 h; in short: as §1
# Influenza B virus [7] = experiment: Antiviral activity against Influenza B virus B/Ned/537/05 infected in MDCK cells assessed as reduction in virus-induced cytopathic effect after 3 days by microscopic method; assay type: functional, organism-based; settings: B/Ned/537/05, MDCK, 72 h
# In short: (§2)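 Semi-confluent MDCK cells were infected at an MOI of 0.0004 PFU/cell in Ultra-MDCK infection medium with 2 μg/mL TPCK-trypsin, together with compounds. After 3 days at 35 °C, CPE was scored by microscopy and confirmed by MTS formazan viability. Values are means of two to five independent tests.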
# Influenza B virus [8] = experiment: Antiviral activity against Influenza B virus B/Ned/537/05 infected in MDCK cells after 3 days by MTS assay; assay type: functional, organism-based; settings: B/Ned/537/05, MDCK, 72 h; in short: as §2
# MDCK = experiment: Cytotoxicity against MDCK cells assessed as reduction in cell viability after 3 days by MTS assay; assay type: cell-based, Canis lupus familiaris; settings: dog, mdck, 72 h
# [9] = Cytotoxicity against MDCK cells assessed as alteration in cell morphology after 3 days by microscopic method; assay type: cell-based, Canis lupus familiaris; settings: dog
# In short: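 Mock-infected MDCK cells were treated with compounds in parallel with the antiviral assay, 3 days at 35 °C. MCC is the concentration causing minimal change in cell morphology by microscopy. CC50 is the 50% cytotoxic concentration by MTS formazan viability assay.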
# Human coronavirus 229E [10] = experiment: Antiviral activity against Human coronavirus 229E infected in HEL299 cells assessed as reduction in virus induced cytopathic effect after 5 days by microscopic method; assay type: functional, organism-based; settings: HEL 299, 120 h
# In short: (§3)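 Confluent HEL 299 cells in medium with 2% FCS were exposed to HCoV-229E (100 CCID50/well) together with compounds and held for 5 days at 35 °C. EC50 (CPE reduction) and MCC (minimal morphology change) were determined by microscopy. SI is MCC/EC50.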
# [11] = Cytotoxicity against HEL299 cells assessed as changes in cell morphology after 5 days by microscopic method; assay type: cell-based, HEL 299; settings: human; in short: as §3
# Human coronavirus 229E [12] = experiment: Antiviral activity against Human coronavirus 229E infected in human A549 cells assessed as reduction in virus RNA level after 3 days by qRT-PCR method; assay type: functional; settings: A549, 72 h
# In short: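 Confluent A549 cells were infected with HCoV-229E in 2% FCS medium with compounds present. The inoculum was removed at 1 h and compounds were kept on at 35 °C. Supernatants were harvested at day 3, lysed at 75 °C for 10 min, and viral genome copies counted by one-step qRT-PCR.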
# [13] = Cytotoxicity against human A549 cells assessed as changes in cell morphology after 3 days by microscopic method; assay type: cell-based
# In short: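 Mock-infected A549 cells were incubated with compounds for 3 days. MCC is the concentration causing minimal change in cell morphology by microscopy.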
# Influenza B virus [14] = experiment: Antiviral activity against Influenza B virus B/HK/05/72 infected in MDCK cells assessed as reduction in virus-induced cytopathic effect after 3 days by microscopic method; assay type: functional, organism-based; settings: B/Hong Kong/05/1972, MDCK, 72 h; in short: as §1
# Influenza B virus [15] = experiment: Antiviral activity against Influenza B virus B/HK/05/72 infected in MDCK cells after 3 days by MTS assay; assay type: functional, organism-based; settings: B/Hong Kong/05/1972, MDCK, 72 h; in short: as §1
Compound,EC50 (Influenza A virus [1]) [µM],EC50 (Influenza A virus [2]) [µM],EC50 (Influenza A virus [3]) [µM],EC50 (Influenza A virus [4]) [µM],EC50 (H3N2 subtype [5]) [µM],EC50 (H3N2 subtype [6]) [µM],EC50 (Influenza B virus [7]) [µM],EC50 (Influenza B virus [8]) [µM],CC50 (MDCK) [µM],MCC at 72 h [9] [µM],EC50 (Human coronavirus 229E [10]) [µM],MCC at 120 h [11] [µM],EC90 (Human coronavirus 229E [12]) [µM],EC99 (Human coronavirus 229E [12]) [µM],MCC at 72 h [13] [µM],EC50 (Influenza B virus [14]) [µM],EC50 (Influenza B virus [15]) [µM]
CCCCCCOCc1cn(CCOCCOCCOCCOCc2cn([C@H]3C(=O)N[C@@H]4Cc5ccc(c(Cl)c5)Oc5cc6cc(c5O)Oc5ccc(cc5Cl)[C@@H](O[C@@H]5O[C@H](CO)[C@@H](O)[C@H](O)[C@H]5NC(C)=O)[C@H]5NC(=O)[C@H](NC(O)[C@@H]6NC(=O)[C@@H](NC4=O)c4cc(O)cc(c4)Oc4cc3ccc4O)c3ccc(O)c(c3)-c3c(O)cc(O)cc3[C@H](C(=O)O)NC5=O)nn2)nn1 (stereo partly specified),> 100,> 100,> 100,> 100,> 100,> 100,> 100,> 100,51,100,44,≥ 100,25,44,> 50,–,–
CC(=O)N[C@H]1[C@H](O[C@@H]2c3ccc(c(Cl)c3)Oc3cc4cc(c3O)Oc3ccc(cc3Cl)C[C@H]3NC(=O)[C@H](NS(=O)(=O)c5cccc6c(N(C)C)cccc56)c5ccc(O)c(c5)Oc5cc(O)cc(c5)[C@H](NC3=O)C(=O)N[C@H]4C(O)N[C@H]3C(=O)N[C@H]2C(=O)N[C@@H](C(=O)O)c2cc(O)cc(O)c2-c2cc3ccc2O)O[C@H](CO)[C@@H](O)[C@@H]1O (stereo partly specified),4.9,7,6.3,5.9,8.3,2.3,6.7,5.3,52,20,> 100,≥ 4,–,–,–,–,–
CC(=O)Nc1ccc(S(=O)(=O)N[C@H]2C(=O)N[C@@H]3Cc4ccc(c(Cl)c4)Oc4cc5cc(c4O)Oc4ccc(cc4Cl)[C@@H](O[C@@H]4O[C@H](CO)[C@@H](O)[C@H](O)[C@H]4NC(C)=O)[C@H]4NC(=O)[C@H](NC(O)[C@@H]5NC(=O)[C@@H](NC3=O)c3cc(O)cc(c3)Oc3cc2ccc3O)c2ccc(O)c(c2)-c2c(O)cc(O)cc2[C@H](C(=O)O)NC4=O)cc1 (stereo partly specified),> 100,> 100,> 100,> 100,> 100,> 100,> 100,47,60,100,> 100,≥ 20,–,–,–,–,–
CCCCOCc1cn(CCOCCOCCOCCOCc2cn([C@H]3C(=O)N[C@@H]4Cc5ccc(c(Cl)c5)Oc5cc6cc(c5O)Oc5ccc(cc5Cl)[C@@H](O[C@@H]5O[C@H](CO)[C@@H](O)[C@H](O)[C@H]5NC(C)=O)[C@H]5NC(=O)[C@H](NC(O)[C@@H]6NC(=O)[C@@H](NC4=O)c4cc(O)cc(c4)Oc4cc3ccc4O)c3ccc(O)c(c3)-c3c(O)cc(O)cc3[C@H](C(=O)O)NC5=O)nn2)nn1 (stereo partly specified),> 100,51,> 100,47,> 100,31,> 100,28,> 100,100,≥ 100,≥ 100,–,–,–,–,–
CCCCCCCCCCCCSC1=C(SCCCCCCCCCCCC)C(=O)N(Cc2cn(C3C(=O)N[C@@H]4Cc5ccc(c(Cl)c5)Oc5cc6cc(c5O)Oc5ccc(cc5Cl)[C@@H](O[C@@H]5O[C@H](CO)[C@@H](O)[C@H](O)[C@H]5NC(C)=O)[C@H]5NC(=O)[C@H](NC(O)[C@@H]6NC(=O)[C@@H](NC4=O)c4cc(O)cc(c4)Oc4cc3ccc4O)c3ccc(O)c(c3)-c3c(O)cc(O)cc3[C@H](C(=O)O)NC5=O)nn2)C1=O (stereo partly specified),> 100,> 100,> 100,> 100,> 100,> 100,–,–,75,100,–,–,–,–,–,> 100,> 100
CCCSC1=C(SCCC)C(=O)N(Cc2cn(C3C(=O)N[C@@H]4Cc5ccc(c(Cl)c5)Oc5cc6cc(c5O)Oc5ccc(cc5Cl)[C@@H](O[C@@H]5O[C@H](CO)[C@@H](O)[C@H](O)[C@H]5NC(C)=O)[C@H]5NC(=O)[C@H](NC(O)[C@@H]6NC(=O)[C@@H](NC4=O)c4cc(O)cc(c4)Oc4cc3ccc4O)c3ccc(O)c(c3)-c3c(O)cc(O)cc3[C@H](C(=O)O)NC5=O)nn2)C1=O (stereo partly specified),> 100,> 100,> 100,> 100,> 100,> 100,–,–,22,20,–,–,–,–,–,> 100,> 100
O=C(N/C(=C\c1ccccc1)C(=O)N1CCC(O)(c2ccc(Br)cc2)CC1)c1ccccc1,–,–,–,–,–,–,–,–,–,–,–,–,11,15,≥ 50,–,–
CC(=O)N[C@H]1[C@H](O[C@@H]2c3ccc(c(Cl)c3)Oc3cc4cc(c3O)Oc3ccc(cc3Cl)C[C@H]3NC(=O)[C@H](NS(=O)(=O)c5ccc(-c6ccccc6)cc5)c5ccc(O)c(c5)Oc5cc(O)cc(c5)[C@H](NC3=O)C(=O)N[C@H]4C(O)N[C@H]3C(=O)N[C@H]2C(=O)N[C@@H](C(=O)O)c2cc(O)cc(O)c2-c2cc3ccc2O)O[C@H](CO)[C@@H](O)[C@@H]1O (stereo partly specified),1.8,1.7,2,2,1.5,1.6,1.8,2.4,15,11,> 100,4,–,–,–,–,–
CCCSC1=C(SCCC)C(=O)N(CCOCCOCCOCCOCc2cn(C3C(=O)N[C@@H]4Cc5ccc(c(Cl)c5)Oc5cc6cc(c5O)Oc5ccc(cc5Cl)[C@@H](O[C@@H]5O[C@H](CO)[C@@H](O)[C@H](O)[C@H]5NC(C)=O)[C@H]5NC(=O)[C@H](NC(O)[C@@H]6NC(=O)[C@@H](NC4=O)c4cc(O)cc(c4)Oc4cc3ccc4O)c3ccc(O)c(c3)-c3c(O)cc(O)cc3[C@H](C(=O)O)NC5=O)nn2)C1=O (stereo partly specified),> 100,> 100,> 100,7.8,6.2,≤ 7.8,–,–,38,20,–,–,–,–,–,> 100,> 100
